In PMC2938439 (The Journal of Membrane Biology, 2010):
Peptide text beside a SMILES is read from it.

B1: Annexin B12 (protein, UniProt P26256 1-316, looked up)
Annexin-B12: MVVQGTVKPHASFNSREDAETLRKAMKGIGTDEKSITHILATRSNAQRQQIKTDYTTLFGKHLEDELKSELSGNYEAAALALLRKPDEFLAEQLHAAMKGLGTDENALIDILCTQSNAQIHAIKAAFKLLYKEDLEKEIISETSGNFQRLLVSMLQGGRKEDEPVNAAHAAEDAAAIYQAGEGQIGTDESRFNAVLATRSYPQLHQIFHEYSKISNKTILQAIENEFSGDIKNGLLAIVKSVENRFAYFAERLHHAMKGLGTSDKTLIRILVSRSEIDLANIKETFQAMYGKSLYEFIADDCSGDYKDLLLQITGH

Key:
[1] = CD spectroscopy, peptide and LUVs in the same cuvette; format: physicochemical; settings: for Θ222, same cell: pH 7.0, ~25°C, error est. 10%
In short: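 Lipid dried from chloroform under nitrogen, then under vacuum overnight. It was hydrated in 10 mM potassium phosphate pH 7.0, vortexed, and extruded 10× under nitrogen through two stacked 0.1-μm polycarbonate filters to give LUVs. Peptide and vesicles shared one cuvette, 1-mm path. 10–30 scans, 190–260 nm, ~25°C. A vesicle-only spectrum was subtracted. Ellipticity was converted to per-residue values.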

[2] = CD spectroscopy, two-cuvette experiment; format: physicochemical; settings: error est. 10%
In short: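 Two-cuvette setup: test peptide solution in cell 1 and POPC LUV suspensions in cell 2, in the light path together. LUVs were extruded through 0.1-μm filters in 10 mM potassium phosphate pH 7.0. Peptide concentration was set by UV absorbance (tyrosine ε274nm 1,440 M−1 cm−1). 10–30 scans, 190–260 nm, 1-mm path, ~25°C. Ellipticity was expressed per residue.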

[3] = monomolecular, ref Scholtz et al. [1991]; cited from earlier work
[4] = CD of Annexin B12 in solution and bound to LUVs; format: physicochemical; settings: bound to LUVs in the presence of Ca^2+

| Molecule | molar ellipticity of the peptide ([1]; 25°C, buffer with LUVs up to 7 mM, 40 μM peptide) | Θ222, same cell ([1]; +0.25 mM POPC LUVs in same cuvette, 40 μM peptide) | Θ222, same cell ([1]; +3 mM POPC LUVs in same cuvette, 40 μM peptide) | Θ222, same cell ([1]; +5 mM POPC LUVs in same cuvette, 40 μM peptide) | Θ222, same cell ([1]; +7 mM POPC LUVs in same cuvette, 40 μM peptide) | binding to POPC vesicles ([1]; same-cuvette versus two-cuvette CD spectra, LUVs up to 7 mM) | Θ222, two cells ([2]; +3 mM POPC LUVs in separate cuvette, peptide in buffer (40 μM)) | Θ222, two cells ([2]; +5 mM POPC LUVs in separate cuvette, peptide in buffer (40 μM)) | Θ222, two cells ([2]; +7 mM POPC LUVs in separate cuvette, peptide in buffer (40 μM)) | Θ222, two cells ([2]; no lipid, peptide in buffer (40 μM) in cell 1, ~25°C) | α-helical content in buffer [3] | CD spectrum, aqueous versus LUV-associated [4] |
| --- | --- | --- | --- | --- | --- | --- | --- | --- | --- | --- | --- | --- |
| CC(=O)N[C@@H](Cc1ccc(O)cc1)C(=O)N[C@@H](C)C(=O)N[C@@H](CCC(=O)O)C(=O)N[C@@H](C)C(=O)N[C@@H](C)C(=O)N[C@@H](CCCCN)C(=O)N[C@@H](C)C(=O)N[C@@H](C)C(=O)N[C@@H](CCC(=O)O)C(=O)N[C@@H](C)C(=O)N[C@@H](C)C(=O)N[C@@H](CCCCN)C(=O)N[C@@H](C)C(=O)N[C@@H](C)C(=O)N[C@@H](CCC(=O)O)C(=O)N[C@@H](C)C(=O)N[C@@H](C)C(=O)N[C@@H](CCCCN)C(=O)N[C@@H](C)C(=O)N[C@@H](C)C(=O)N[C@@H](CCC(=O)O)C(=O)N[C@@H](C)C(=O)N[C@@H](C)C(=O)N[C@@H](CCCCN)C(=O)N[C@@H](C)C(=O)N[C@@H](Cc1ccccc1)C(N)=O [Ac-Y(AEAAKA)4F-NH2] (Ac-YAEAAKAAEAAKAAEAAKAAEAAKAF-NH2) | −20(±0.5) × 10^3 deg cm^2 dmol^−1 | −20,100 deg cm^2 dmol^−1 | −19,800 deg cm^2 dmol^−1 | −19,700 deg cm^2 dmol^−1 | −19,700 deg cm^2 dmol^−1 | does not bind to POPC vesicles | −20,100 deg cm^2 dmol^−1 | −20,100 deg cm^2 dmol^−1 | −19,900 deg cm^2 dmol^−1 | −20,300 deg cm^2 dmol^−1 | ~ 60% |  |
| B1 |  |  |  |  |  |  |  |  |  |  |  | essentially the same CD spectrum |
